Reference: ChEMBL document CHEMBL2346552, “A novel metformin derivative, HL010183, inhibits proliferation and invasion of triple-negative breast cancer cells” (Bioorg Med Chem, 2013)
Where a name gives a salt, the structure may show the parent alone. Activity calls are given as the source filed them. The rule behind the calls is not given here.

Assays:
[1] = tested on: Hs-578T; test: Antiinvasive activity against triple-negative human Hs578T cells after 17 hrs by light microscopic analysis; type: functional, cell-based
Outline: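 Transwell filter invasion assay; serum-free medium with 0.1% BSA plus drug in the lower chamber, 5 × 10⁴ Hs578T cells plus drug in the upper chamber. Invaded cells on the underside of the filter counted by light microscopy at 400× after 17 h, thirteen fields per filter, each sample in triplicate. Hs578T cultured in DMEM at 37 °C, 5% CO₂.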

[2] = tested on: MDA-MB-231; test: Cytotoxicity against triple-negative human MDA-MB-231 cells assessed as growth inhibition after 24 hrs by MTT assay; type: functional, cell-based; conditions: MDA-MB-231, 24 h
[3] = tested on: Hs-578T; test: Cytotoxicity against triple-negative human Hs578T cells assessed as growth inhibition after 24 hrs by MTT assay; type: functional, cell-based
[4] = tested on: MDA-MB-231; test: Induction of apoptosis in triple-negative human MDA-MB-231 cells assessed as viable cells at 10 mM after 24 hrs by annexin V-FITC/propidium iodide staining-based flow cytometric analysis relative to control; type: functional; conditions: MDA-MB-231, 24 h, read-out: Activity
Outline: (§1)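 MDA-MB-231 cells treated 24 h at 0.1 or 10 mM were stained with FITC-annexin V and propidium iodide and analyzed by flow cytometry. Quadrants: annexin−/PI− viable; annexin+/PI− early apoptotic; PI+ late apoptotic/necrotic.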

[5] = tested on: Mus musculus; test: Toxicity in BALB/c athymic nude mouse xenografted with triple-negative human MDA-MB-231 cells assessed as body weight change at 500 mg/kg, po qd measured for 35 days relative to vehicle-treated control; type: organism-based; parameters: dose 500 mg/kg, route oral; conditions: in vivo, 840 h
Outline: (§2)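 MDA-MB-231 s.c. xenograft in nude mice (n = 6), dosed orally by gavage once daily for 35 days at 25–100 or 500 mg/kg. Body weights were recorded three times weekly and compared with vehicle-treated mice.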

[6] = tested on: MDA-MB-231; test: Induction of apoptosis in triple-negative human MDA-MB-231 cells assessed as apoptotic cells at 10 mM after 24 hrs by annexin V-FITC/propidium iodide staining-based flow cytometric analysis relative to control; type: functional; outline: as §1
[7] = tested on: MDA-MB-231; test: Induction of apoptosis in triple-negative human MDA-MB-231 cells assessed as dead cells at 10 mM after 24 hrs by annexin V-FITC/propidium iodide staining-based flow cytometric analysis relative to control; type: functional
Outline: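 MDA-MB-231 cells grown in DMEM at 37 °C, 5% CO2, then exposed for 24 h to agent dissolved in distilled water. Cells were stained at 1 × 10^6 cells/ml with FITC-annexin V and/or propidium iodide for flow cytometry and read as quadrant dot plots. Lower left is viable, lower right early apoptotic, upper quadrants late apoptotic/necrotic.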

[8] = tested on: MDA-MB-231; test: Induction of apoptosis in triple-negative human MDA-MB-231 cells assessed as early apoptotic cells at 10 mM after 24 hrs by annexin V-FITC/propidium iodide staining-based flow cytometric analysis relative to control; type: functional; outline: as §1
[9] = tested on: Hs-578T; test: Antiinvasive activity against triple-negative human Hs578T cells at 5 mM after 17 hrs by light microscopic analysis relative to control; type: functional
[10] = tested on: Hs-578T; test: Antiinvasive activity against triple-negative human Hs578T cells assessed as downregulation of MMP2 level by immunoblot analysis; type: functional, cell-based
[11] = tested on: Hs-578T; test: Ratio of metformin IC50 to compound IC50 for triple-negative human Hs578T cells; type: functional
Outline: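 Hs578T cells were exposed to compounds for 24 h and viability was read by MTT (4 h, formazan dissolved in DMSO, OD 540 nm), in triplicate. The ratio uses IC50 values from this assay.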

[12] = tested on: Hs-578T; test: Antiinvasive activity against triple-negative human Hs578T cells assessed as downregulation of MMP9 level at 0.05 to 0.2 mM after 24 hrs by gelatin zymogram assay; type: functional, cell-based
Outline: (§3)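 Hs578T cells were cultured 24 h in serum-free medium containing compound at 0.05–0.2 mM or 5–20 mM. Gelatinolytic activity of the conditioned medium was resolved by gelatin zymography (MMP-2 72 kDa, MMP-9 92 kDa). Relative band intensities were quantified by densitometry.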

[13] = tested on: Hs-578T; test: Ratio of compound activity to metformin activity for inhibition of triple-negative human Hs578T cells invasiveness; type: functional
[14] = tested on: MDA-MB-231; test: Antitumor activity against triple-negative human MDA-MB-231 cells xenografted in BALB/c athymic nude mouse assessed as tumor growth inhibition at 50 mg/kg, po qd measured for 35 days relative to vehicle-treated control; type: functional; conditions: MDA-MB-231, 840 h, read-out: TGI
Outline: (§4)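 MDA-MB-231 cells (5 × 10^6 in 0.1 mL serum-free medium) were injected s.c. into the right lower flank of nude mice. At tumor volumes of 100–130 mm³, mice (n = 6) received oral gavage once daily for 35 days at 25, 50, 100 or 500 mg/kg. Caliper volumes, (length × width²)/2, were taken three times weekly. Inhibition was calculated versus the vehicle group.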

[15] = molecular target: Serine/threonine-protein kinase mTOR (Homo sapiens) (UniProt P42345); test: Inhibition of mTOR phosphorylation in triple-negative human […] cells at 0.2 mM after 24 hrs by immunoblot analysis; type: cell-based
Outline: (§5)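 Hs578T cells exposed to compound for 24 h at 0.05–0.2 mM or 5–20 mM. Lysates were made in Triton X-100 buffer (pH 7.4, NaF, EGTA, DTT, Na3VO4, protease inhibitors) and run on 10% SDS–PAGE. Immunoblots were probed with anti-phospho AMPK or anti-phospho mTOR antibody.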

[16] = tested on: MDA-MB-231; test: Antitumor activity against triple-negative human MDA-MB-231 cells xenografted in BALB/c athymic nude mouse assessed as tumor growth inhibition at 25 mg/kg, po qd measured for 35 days relative to vehicle-treated control; type: functional; conditions: MDA-MB-231, 840 h, read-out: TGI; outline: as §4
[17] = tested on: Hs-578T; test: Antiinvasive activity against triple-negative human Hs578T cells assessed as downregulation of MMP2 level after 24 hrs by gelatin zymogram assay; type: functional, cell-based; outline: as §3
[18] = molecular target: 5'-AMP-activated protein kinase catalytic subunit alpha-2 (Homo sapiens) (UniProt P54646); test: Ratio of compound activity to metformin activity for activation of AMPK in triple-negative human […] cells; type: cell-based
Chain of 5'-AMP-activated protein kinase catalytic subunit alpha-2 (Homo sapiens) (P54646 whole entry, looked up): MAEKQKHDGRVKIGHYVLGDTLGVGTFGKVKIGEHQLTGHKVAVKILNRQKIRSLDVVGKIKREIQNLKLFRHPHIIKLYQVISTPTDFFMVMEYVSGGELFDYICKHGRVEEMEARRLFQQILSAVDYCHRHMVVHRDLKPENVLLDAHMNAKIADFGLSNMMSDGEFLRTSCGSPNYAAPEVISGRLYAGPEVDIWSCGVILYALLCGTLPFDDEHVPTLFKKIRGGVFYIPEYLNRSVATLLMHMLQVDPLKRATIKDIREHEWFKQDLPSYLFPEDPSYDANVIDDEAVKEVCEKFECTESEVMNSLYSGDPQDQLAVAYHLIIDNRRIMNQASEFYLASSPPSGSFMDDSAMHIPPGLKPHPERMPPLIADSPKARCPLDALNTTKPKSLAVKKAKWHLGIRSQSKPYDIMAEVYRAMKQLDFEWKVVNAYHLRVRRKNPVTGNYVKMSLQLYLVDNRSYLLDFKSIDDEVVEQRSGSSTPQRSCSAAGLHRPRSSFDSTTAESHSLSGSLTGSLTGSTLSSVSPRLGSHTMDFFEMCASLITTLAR

[19] = tested on: MDA-MB-231; test: Induction of apoptosis in triple-negative human MDA-MB-231 cells assessed as apoptotic cells at 0.1 mM after 24 hrs by annexin V-FITC/propidium iodide staining-based flow cytometric analysis relative to control; type: functional; outline: as §1
[20] = molecular target: 5'-AMP-activated protein kinase catalytic subunit alpha-2 (Homo sapiens) (UniProt P54646); test: Activation of AMPK in triple-negative human […] cells at 0.2 mM after 24 hrs by immunoblot analysis; type: cell-based; outline: as §5
[21] = tested on: Hs-578T; test: Antiinvasive activity against triple-negative human Hs578T cells at 0.2 mM after 17 hrs by light microscopic analysis relative to control; type: functional
Outline: (§6)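 Transwell invasion with polycarbonate filters. 5 × 10^4 Hs578T cells were placed in the upper chamber with drug, and the lower chamber held serum-free medium with 0.1% BSA plus drug. After 17 h, cells invaded to the filter underside were counted by light microscopy (400×) in 13 fields per filter. Each sample was run in triplicate.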

[22] = tested on: MDA-MB-231; test: Antitumor activity against triple-negative human MDA-MB-231 cells xenografted in BALB/c athymic nude mouse assessed as tumor growth inhibition at 100 mg/kg, po qd measured for 35 days relative to vehicle-treated control; type: functional; conditions: MDA-MB-231, 840 h, read-out: TGI; outline: as §4
[23] = tested on: MDA-MB-231; test: Induction of apoptosis in triple-negative human MDA-MB-231 cells assessed as dead cells at 0.1 mM after 24 hrs by annexin V-FITC/propidium iodide staining-based flow cytometric analysis relative to control; type: functional
Outline: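 MDA-MB-231 cells grown in DMEM at 37 °C, 5% CO2, then exposed for 24 h to agent dissolved in DMSO. Cells were stained at 1 × 10^6 cells/ml with FITC-annexin V and/or propidium iodide and analysed by flow cytometry as quadrant dot plots. Lower left is viable, lower right early apoptotic, upper right/left late apoptotic/necrotic (membrane integrity lost).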

[24] = tested on: Mus musculus; test: Toxicity in BALB/c athymic nude mouse xenografted with triple-negative human MDA-MB-231 cells assessed as body weight change at 25 to 100 mg/kg, po qd measured for 35 days relative to vehicle-treated control; type: organism-based; parameters: dose 25-100 mg/kg, route oral; conditions: in vivo, 840 h; outline: as §2
[25] = tested on: MDA-MB-231; test: Induction of apoptosis in triple-negative human MDA-MB-231 cells assessed as early apoptotic cells at 0.1 mM after 24 hrs by annexin V-FITC/propidium iodide staining-based flow cytometric analysis relative to control; type: functional; outline: as §1
[26] = tested on: MDA-MB-231; test: Induction of apoptosis in triple-negative human MDA-MB-231 cells assessed as viable cells at 0.1 mM after 24 hrs by annexin V-FITC/propidium iodide staining-based flow cytometric analysis relative to control; type: functional; conditions: MDA-MB-231, 24 h, read-out: Activity; outline: as §1
[27] = tested on: MDA-MB-231; test: Ratio of compound activity to metformin activity for tumor growth inhibition of triple-negative human MDA-MB-231 cells xenografted in BALB/c athymic nude mouse; type: functional
[28] = molecular target: Serine/threonine-protein kinase mTOR (Homo sapiens) (UniProt P42345); test: Ratio of compound activity to metformin activity for inhibition of mTOR phosphorylation in triple-negative human […] cells; type: cell-based
[29] = molecular target: 5'-AMP-activated protein kinase catalytic subunit alpha-2 (Homo sapiens) (UniProt P54646); test: Activation of AMPK in triple-negative human […] cells at 20 mM after 24 hrs by immunoblot analysis; type: cell-based; outline: as §5
[30] = tested on: Hs-578T; test: Antiinvasive activity against triple-negative human Hs578T cells at 10 mM after 17 hrs by light microscopic analysis; type: functional, cell-based; outline: as §6
[31] = tested on: Hs-578T; test: Antiinvasive activity against triple-negative human Hs578T cells assessed as downregulation of MMP9 level at 5 to 20 mM after 24 hrs by gelatin zymogram assay; type: functional, cell-based; outline: as §3
[32] = tested on: Hs-578T; test: Antiinvasive activity against triple-negative human Hs578T cells at 20 mM after 17 hrs by light microscopic analysis; type: functional, cell-based; outline: as §6
[33] = molecular target: Serine/threonine-protein kinase mTOR (Homo sapiens) (UniProt P42345); test: Inhibition of mTOR phosphorylation in triple-negative human […] cells at 20 mM after 24 hrs by immunoblot analysis; type: cell-based; outline: as §5

`CN(C)C(=N)NC(=N)N.NCCCC(=O)O` [listing 1 of 2 here] was tested, and the Activity [1] was “Dose-dependent effect”.

For `CN(C)C(=N)NC(=N)N.Cl` [METFORMIN HYDROCHLORIDE], the IC50 [2] was 58.4 mM, the IC50 [3] was 26.8 mM and the viability at 10000 µM [4] was 82.4%. The Activity [5] was “Non-toxic”, the Activity [6] was 15.3% and the Activity [7] was 0.5%. The Activity [8] was 1.8%.

With `CN(C)C(=N)NC(=N)N.NCC1(CC(=O)O)CCCCC1` [METFORMIN GABAPENTIN SALT] the IC50 [2] was 16.1 mM, the IC50 [3] was 4 mM and the inhibition at 5000 µM [9] was 73.6%.

`CC(C)C[C@H](CN)CC(=O)O.CN(C)C(=N)NC(=N)N` [METFORMIN PREGABALIN SALT] was tested, and the IC50 [2] was 17.7 mM, the IC50 [3] was 7.2 mM and the inhibition at 5000 µM [9] was 64.6%.

With `CCCc1ccccc1Nc1nc(N)nc(N(C)C)n1.Cl` the Activity [10] was “Dose-dependent effect”, the “Ratio IC50” value [11] was 100 and the Activity [12] was “inactive”. The Ratio [13] was 100, the IC50 [2] was 0.28 mM and the inhibition in vivo at 50 mg/kg [14] was 17.4%. For the same molecule, the inhibition [15] was “Active”, the IC50 [3] was 0.28 mM and the inhibition in vivo at 25 mg/kg [16] was 6.2%. For the same molecule, the Activity [17] was “Dose-dependent effect”, the Ratio [18] was 100 and the Activity [19] was 17%. For the same molecule, the Activity [20] was “Active”, the inhibition at 200 µM [21] was 36.6% and the inhibition in vivo at 100 mg/kg [22] was 27.9%. The Activity [23] was 1.6%, the Activity [24] was “Non-toxic” and the Activity [25] was 3.1%. For the same molecule, the viability at 100 µM [26] was 78.4%, the Ratio [27] was 5 and the Ratio [28] was 100.

With `CN(C)C(=N)NC(=N)N` the Activity [10] was “Dose-dependent effect”, the Activity [29] was “Active” and the Activity [17] was “Dose-dependent effect”. The inhibition [30] was “inactive”, the Activity [31] was “inactive” and the inhibition [32] was “Active”. The inhibition [33] was “Active”.

`CN(C)C(=N)NC(=N)N.NCCCC(=O)O` [listing 2 of 2 here] was tested, and the IC50 [2] was 41.5 mM, the IC50 [3] was 9.1 mM and the inhibition at 5000 µM [9] was 43.6%.

Work on `N=C(N)NC(=N)NCCc1ccccc1` [PHENFORMIN ACETIC ACID SALT] yielded an IC50 [2] of 1.68 mM and an IC50 [3] of 0.9 mM.
